ChEMBL document CHEMBL5365533, “DNA major versus minor groove occupancy of monomeric and dimeric crystal violet derivatives. Toward structural correlations” (Bioorg Med Chem, 2023)
Activity calls are given as the source filed them. The calls are words filed in the database; no cut-off is given here.

Columns and labels:
[1] = Binding affinity to DDD hairpin DNA (unknown origin) assessed as binding constant at 100 uM by ITC analysis
Outline: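 Isothermal titration calorimetry of DDD hairpin (10 μM in cell) titrated with ligand (100 μM in syringe), 10 mM Tris-HCl pH 7.0, 30 °C; 25 injections of 10 μL. Heats of dilution subtracted; single-site binding model fitted; K averaged from triplicate experiments.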

DNA [2] = assay: Displacement of Ethidium bromide from (AT)5 (5'-GGGATATA-TATATCCC-3') DNA (unknown origin)/EtBr complex assessed as decrease in initial absorbance of DNA by crystal violet staining based analysis; type: nucleic-acid assay
DNA [3] = assay: Displacement of Ethidium bromide from A5T5 (5'-GGGAAAAATTTTTCCCCC-3') DNA (unknown origin)/EtBr complex assessed as decrease in initial absorbance of DNA by crystal violet staining based analysis; type: nucleic-acid assay
Calf thymus DNA [4] = assay: Binding affinity to calf thymus DNA assessed as change in melting temperature by UV thermal denaturation assay; type: nucleic-acid assay; conditions: Bos taurus
Outline: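 CT DNA in 10 mM Tris-HCl pH 7.0 at a DNA:ligand ratio of 30:1, in 1 cm quartz cuvettes. Absorbance read every 2 °C from 25 to 95 °C, heating at 1 °C/min. Tm taken from first-derivative plots.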

[5] = Displacement of Ethidium bromide from G5C5 (5'-AAAGGGGG-CCCCCTTT-3') DNA (unknown origin)/EtBr complex assessed as decrease in initial absorbance of DNA by crystal violet staining based analysis
Calf thymus DNA [6] = assay: Ratio of Kapp for displacement of ethidium bromide from calf thymus DNA/EtBr complex to Kapp for displacement of ethidium bromide from calf thymus DNA/EtBr in presence of methyl green; type: nucleic-acid assay; conditions: Bos taurus
Outline: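 Fluorescence titration of CT DNA (1.0 μM/bp) plus ethidium (0.5 μM), with or without netropsin or methyl green (0.5 μM each), against increasing ligand in 10 mM Tris-HCl pH 7.0. Excitation 520 nm, emission 590 nm, read after 3 min equilibration. C50 is the concentration giving 50% fluorescence loss; Kapp = 9.5×10^6 M⁻¹ × C_ethidium/C50.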

[7] = Displacement of Ethidium bromide from cMyc (5'-CACGTG-3') hairpin DNA (unknown origin)/EtBr complex assessed as decrease in initial absorbance of DNA by crystal violet staining based analysis
[8] = Displacement of Ethidium bromide from STAT6 (5'-TCCTAG-3') hairpin DNA (unknown origin)/EtBr complex assessed as decrease in initial absorbance of DNA by crystal violet staining based analysis
Calf thymus DNA [9] = assay: Binding affinity to calf thymus DNA in Tris-HCl buffer at pH 5.0 assessed as dye aggregation in the DNA groove at 337nm at 1 mM incubated for 5 mins by UV spectra analysis; type: nucleic-acid assay; conditions: Bos taurus
Outline: (§1)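 CT DNA (80 μM/bp) in 10 mM Tris-HCl pH 5.0 received small aliquots of ligand from a 1 mM stock; incubated 5 min at 20 °C. CD (average of three scans) and UV spectra recorded 215–350 nm in 0.5 nm increments under identical conditions.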

[10] = Displacement of Ethidium bromide from NFAT1 (5-GAAAAA-3') hairpin DNA (unknown origin)/EtBr complex assessed as decrease in initial absorbance of DNA by crystal violet staining based analysis
[11] = Binding affinity to DDD (5-CGAATT-3') hairpin DNA (unknown origin) assessed as binding constant by isothermal titration calorimetry
AT rich DNA [12] = assay: Displacement of Ethidium bromide from AT3 (5'-ATATAT-3') hairpin DNA (unknown origin)/EtBr complex assessed as decrease in initial absorbance of DNA by crystal violet staining based analysis; type: nucleic-acid assay
Calf thymus DNA [13] = assay: Binding affinity to calf thymus DNA assessed as bathochromic shift by UV spectroscopic analysis; type: nucleic-acid assay; conditions: Bos taurus
Outline: (§2)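 UV titration in 10 mM Tris-HCl pH 7.0 with ligand fixed at 5.0 μM and CT DNA:ligand ratios of 0:1, 1:1, 2:1, 5:1, 10:1 and 30:1.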

Calf thymus DNA [14] = assay: Binding affinity to calf thymus DNA in Tris-HCl buffer at pH 7.0 assessed as differential groove occupancy at 100 uM by ITC analysis; type: nucleic-acid assay; conditions: Bos taurus
Outline: (§3)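 ITC of CT DNA (100 μM/bp in cell) titrated with ligand (100 μM in syringe), 10 mM Tris-HCl pH 7.0; 25 injections of 10 μL at 30 °C, or for one ligand 50 injections of 5 μL at 27 °C. Buffer-into-DNA heats subtracted; single-site model gives K, N, ΔH and ΔS.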

[15] = Displacement of Ethidium bromide from NFAT1 (5-GAAAAA-3') hairpin DNA (unknown origin)/EtBr complex assessed as binding constant by crystal violet staining based analysis
[16] = Displacement of Ethidium bromide from cMyc (5'-CACGTG-3') hairpin DNA (unknown origin)/EtBr complex assessed as binding constant by crystal violet staining based analysis
Calf thymus DNA [17] = assay: Binding affinity to calf thymus DNA in Tris-HCl buffer at pH 7.0 assessed as change in entropy at 100 uM by isothermal titration […] analysis; type: nucleic-acid assay; conditions: Bos taurus; outline: as §3
Calf thymus DNA [18] = assay: Binding affinity to calf thymus DNA in Tris-HCl buffer at pH 7.0 assessed as decrease in viscosity incubated for 30 mins by Ostwald viscometer analysis; type: nucleic-acid assay; conditions: Bos taurus
Outline: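 Ostwald viscometer at 23.0 ± 1 °C. CT DNA held at 300 μM/bp in 10 mM Tris-HCl pH 7.0 with ligand or ethidium at 0–26 μM, incubated 30 min before timing flow. (η/η0)^1/3 plotted against [ligand]/[DNA]; three replicates, SD shown.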

[19] = Displacement of Ethidium bromide from STAT6 (5'-TCCTAG-3') hairpin DNA (unknown origin)/EtBr complex assessed as binding constant by crystal violet staining based analysis
Calf thymus DNA [20] = assay: Binding affinity to calf thymus DNA assessed as hypochromic shift by UV spectroscopic analysis; type: nucleic-acid assay; conditions: Bos taurus; outline: as §2
Calf thymus DNA [21] = assay: Binding affinity to calf thymus DNA in Tris-HCl buffer at pH 7.0 assessed as change in enthalpy at 100 uM by isothermal titration […] analysis; type: nucleic-acid assay; conditions: Bos taurus; outline: as §3
[22] = Displacement of Ethidium bromide from G6 (5'-GGGGGG-3') hairpin DNA (unknown origin)/EtBr complex assessed as decrease in initial absorbance of DNA by crystal violet staining based analysis
Calf thymus DNA [23] = assay: Binding affinity to calf thymus DNA in Tris-HCl buffer at pH 5.0 assessed as dye aggregation in the DNA groove at 310nm at 1 mM incubated for 5 mins by UV spectra analysis; type: nucleic-acid assay; conditions: Bos taurus; outline: as §1
[24] = Displacement of Ethidium bromide from DDD (5-CGAATT-3') hairpin DNA (unknown origin)/EtBr complex assessed as decrease in initial absorbance of DNA by crystal violet staining based analysis
AT rich DNA [25] = assay: Displacement of Ethidium bromide from AT3 (5'-ATATAT-3') hairpin DNA (unknown origin)/EtBr complex assessed as binding constant by crystal violet staining based analysis; type: nucleic-acid assay

K [1] | C50 (DNA [2]) | C50 (DNA [3]) | ΔTm (Calf thymus DNA [4]) | C50 [5] | C50 [7] | C50 [8] | C50 [10] | C50 (AT rich DNA [12]) | C50 [22] | C50 [24] | SMILES | other results
3.1 10^5/M | 0.32 µM | 0.52 µM | 4.6 °C | 0.88 µM |  |  |  |  |  |  | CN(C)c1ccc(C(=C2C=CC(=[N+](C)C)C=C2)c2ccc3cc(N(C)C)ccc3c2)cc1 | 
96.4 10^5/M | 2.75 µM | 2.61 µM | 6.2 °C | 2.99 µM |  |  |  |  |  |  | CN(C)c1ccc(C(=C2C=CC(=[N+](C)C)C=C2)c2ccc(N(C)C)c(-c3ccccc3)c2)cc1 | Ratio (Calf thymus DNA [6]): 2.3
20.5 10^5/M |  |  | 0.9 °C |  | 1.56 µM | 1.09 µM | 2.64 µM | 2.08 µM | 1 µM | 1.57 µM | CN(C)c1ccc(C(=C2C=CC(=[N+](C)C)C=C2)c2ccc(OCc3ccccc3COc3ccc(C(=C4C=CC(=[N+](C)C)C=C4)c4ccc(N(C)C)cc4)cc3)cc2)cc1 | Activity (Calf thymus DNA [9]): Active; K [11]: 20.5 10^5/M; Activity (Calf thymus DNA [13]): Active; Activity (Calf thymus DNA [14]): Active; K [15]: 29.1 10^5/M; K [16]: 5.06e+06 M⁻¹; deltaS (Calf thymus DNA [17]): -0.12 kcal/mol; Activity (Calf thymus DNA [18]): Dose-Dependent Effect; K [19]: 1.32 10^5/M; Activity (Calf thymus DNA [20]): Active; deltaH (Calf thymus DNA [21]): -44.7 kcal/mol; Activity (Calf thymus DNA [23]): Active; K (AT rich DNA [25]): 1.3 10^5/M
0.3 10^5/M | 1.81 µM | 1.83 µM | 1.6 °C | 2.09 µM |  |  |  |  |  |  | CN(C)c1ccc(C(=C2C=CC(=[N+](C)C)C=C2)c2ccc(N(C)C)c(-c3ccccc3)c2)cc1-c1ccccc1 | 
2.4 10^5/M |  |  | 2.6 °C |  | 1.42 µM | 1.32 µM | 1.23 µM | 1.36 µM | 1.25 µM | 1.47 µM | CN(C)c1ccc(C(=C2C=CC(=[N+](C)C)C=C2)c2ccc(-c3cc4c(cc3-c3ccc(C(=C5C=CC(=[N+](C)C)C=C5)c5ccc(N(C)C)cc5)cc3)OCO4)cc2)cc1 | 
